Activity calls are given as the source filed them. The rule behind the calls is not given here.
Key:
[1] = tested on: MKN-74; test: Induction of autophagy in human MKN74 cells transfected with GFP-mRFP-LC3 assessed as increase in LC3 puncta formation at 0.5 uM measured after 24 hrs by fluorescence microscopic analysis; assay type: functional, cell-based
Outline: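 MKN-74 cells transfected with GFP-mRFP-LC3 plasmid, treated 24 h at 0.5 μM. GFP-LC3 puncta imaged by fluorescence microscopy.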

[2] = target: T1, Mitogen-activated protein kinase; ERK1/ERK2 (Homo sapiens) (UniProt P27361+P28482); test: Inhibition of ERK1/2 in human MKN74 cells assessed as reduction in RSK phosphorylation at T359/S363 residue at 0.5 uM measured up to 24 hrs by Western blot analysis; assay type: cell-based
T1 sequence (P27361 whole entry, looked up, the tested form may be a part): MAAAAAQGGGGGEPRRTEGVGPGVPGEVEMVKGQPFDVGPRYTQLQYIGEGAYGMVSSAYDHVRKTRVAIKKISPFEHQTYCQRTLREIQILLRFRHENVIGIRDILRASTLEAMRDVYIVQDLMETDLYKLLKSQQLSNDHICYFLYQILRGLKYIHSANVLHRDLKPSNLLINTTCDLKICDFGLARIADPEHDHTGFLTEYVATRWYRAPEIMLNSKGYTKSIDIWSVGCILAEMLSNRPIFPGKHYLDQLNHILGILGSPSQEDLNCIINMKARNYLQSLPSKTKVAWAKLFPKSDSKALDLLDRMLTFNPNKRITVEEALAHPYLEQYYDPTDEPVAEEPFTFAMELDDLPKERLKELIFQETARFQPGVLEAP
T1 sequence (P28482 whole entry, looked up, the tested form may be a part): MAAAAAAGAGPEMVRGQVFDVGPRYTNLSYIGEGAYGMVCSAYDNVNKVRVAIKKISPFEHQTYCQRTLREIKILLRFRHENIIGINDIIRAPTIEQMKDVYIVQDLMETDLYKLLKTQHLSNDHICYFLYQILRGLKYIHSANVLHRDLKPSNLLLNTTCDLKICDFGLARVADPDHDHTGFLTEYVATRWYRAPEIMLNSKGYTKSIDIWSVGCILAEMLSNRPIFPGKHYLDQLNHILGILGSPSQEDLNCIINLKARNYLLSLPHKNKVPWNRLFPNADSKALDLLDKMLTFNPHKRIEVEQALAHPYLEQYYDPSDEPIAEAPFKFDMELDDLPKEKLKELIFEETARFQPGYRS

[3] = target: Mitogen-activated protein kinase 1 (Homo sapiens) (UniProt P28482); test: Inhibition of wild-type human full length ERK2 (M1 to S360 residues) expressed in bacterial expression system at 1 uM by Kinomescan method relative to control
Mitogen-activated protein kinase 1 (Homo sapiens), sequence (P28482 whole entry, the tested form may be a part): as the sequence (P28482 whole entry, looked up, the tested form may be a part) above
Outline: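 KINOMEscan binding assays over a 100-kinase panel, with test compound at 1 μM. Results are given as % inhibition.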

[4] = tested on: HL-60; test: Induction of cytoplasmic vacuolization in human HL60 cells; assay type: functional, cell-based
[5] = target: MAPK3/MAPK7 (Homo sapiens) (UniProt P27361+Q13164); test: Inhibition of ERK1/5 in human MKN74 cells assessed as reduction in c-MYC phosphorylation at S62 residue at 0.5 uM measured up to 24 hrs by Western blot analysis; assay type: cell-based
MAPK3/MAPK7 (Homo sapiens), sequence (P27361 whole entry, looked up): as the sequence (P27361 whole entry, looked up, the tested form may be a part) above
MAPK3/MAPK7 (Homo sapiens), sequence (Q13164 whole entry, looked up): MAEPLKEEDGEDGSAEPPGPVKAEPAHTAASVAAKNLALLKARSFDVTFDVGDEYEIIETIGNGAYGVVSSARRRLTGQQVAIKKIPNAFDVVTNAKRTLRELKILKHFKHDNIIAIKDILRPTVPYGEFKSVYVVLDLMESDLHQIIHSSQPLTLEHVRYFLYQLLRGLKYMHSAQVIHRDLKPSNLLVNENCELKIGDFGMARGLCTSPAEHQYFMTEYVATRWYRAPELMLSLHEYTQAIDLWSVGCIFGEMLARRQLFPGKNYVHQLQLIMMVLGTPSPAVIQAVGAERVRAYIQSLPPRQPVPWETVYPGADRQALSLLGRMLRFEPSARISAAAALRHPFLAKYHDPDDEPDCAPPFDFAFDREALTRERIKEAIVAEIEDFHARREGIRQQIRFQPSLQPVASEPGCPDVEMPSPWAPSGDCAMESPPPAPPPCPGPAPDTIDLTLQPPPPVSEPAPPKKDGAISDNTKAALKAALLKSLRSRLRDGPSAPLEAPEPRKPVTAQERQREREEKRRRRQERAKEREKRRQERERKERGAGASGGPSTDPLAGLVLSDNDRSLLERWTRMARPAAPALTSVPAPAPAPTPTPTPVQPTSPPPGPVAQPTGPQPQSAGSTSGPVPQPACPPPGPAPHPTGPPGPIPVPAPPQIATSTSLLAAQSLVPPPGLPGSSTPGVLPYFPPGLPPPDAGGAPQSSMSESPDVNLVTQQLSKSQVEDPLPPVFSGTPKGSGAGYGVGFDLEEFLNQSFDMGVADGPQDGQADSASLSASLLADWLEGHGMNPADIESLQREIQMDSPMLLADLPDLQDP

[6] = target: Mitogen-activated protein kinase 7 (Homo sapiens) (UniProt Q13164); test: Inhibition of ERK5 in human MKN74 cells harboring siRNA assessed as reduction in ERK5 phosphorylation at 0.5 uM by immunofluorescence assay; assay type: cell-based
Mitogen-activated protein kinase 7 (Homo sapiens), sequence (Q13164 2-816 limits assumed): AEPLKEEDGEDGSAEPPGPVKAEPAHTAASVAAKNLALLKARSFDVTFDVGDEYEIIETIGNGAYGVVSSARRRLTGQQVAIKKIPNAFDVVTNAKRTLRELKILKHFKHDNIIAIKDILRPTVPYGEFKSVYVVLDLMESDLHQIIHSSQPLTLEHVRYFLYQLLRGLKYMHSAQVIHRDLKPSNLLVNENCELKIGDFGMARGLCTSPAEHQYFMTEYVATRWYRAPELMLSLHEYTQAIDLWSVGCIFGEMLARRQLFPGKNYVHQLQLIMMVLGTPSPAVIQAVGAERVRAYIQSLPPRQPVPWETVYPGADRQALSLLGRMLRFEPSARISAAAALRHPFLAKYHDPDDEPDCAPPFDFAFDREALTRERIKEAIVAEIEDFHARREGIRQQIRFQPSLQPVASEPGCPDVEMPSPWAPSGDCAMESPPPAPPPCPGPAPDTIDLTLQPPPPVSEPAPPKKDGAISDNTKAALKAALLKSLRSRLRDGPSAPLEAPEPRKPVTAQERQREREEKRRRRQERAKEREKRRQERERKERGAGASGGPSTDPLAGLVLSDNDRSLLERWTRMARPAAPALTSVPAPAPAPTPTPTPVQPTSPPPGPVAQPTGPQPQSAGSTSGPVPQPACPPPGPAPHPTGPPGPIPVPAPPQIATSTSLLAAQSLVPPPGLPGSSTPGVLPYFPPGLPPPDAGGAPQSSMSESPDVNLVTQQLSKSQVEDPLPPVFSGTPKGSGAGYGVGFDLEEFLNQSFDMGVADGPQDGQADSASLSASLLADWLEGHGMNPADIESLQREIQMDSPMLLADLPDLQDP
Outline: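 ERK1/2-specific or negative-control siRNA was transfected into MKN-74 cells for the indicated times, followed by compound at 0.5 μM. p-ERK1/2 and p-ERK5 puncta were detected by immunocytochemistry.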

[7] = target: T1, Mitogen-activated protein kinase; ERK1/ERK2 (Homo sapiens); test: Inhibition of ERK1/2 phosphorylation in human MKN74 cells harboring ERK1/2 siRNA at 0.5 uM by immunofluorescence assay; assay type: cell-based
Outline: (§1)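 MKN-74 cells transfected with ERK1/2-specific or negative-control siRNA for the indicated times, then given 0.5 μM. p-ERK1/2 and p-ERK5 puncta detected by immunocytochemistry.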

[8] = Effect on Ras/Raf/MEK/ERK signaling in human MKN74 cells assessed as change in MEK1/2 phosphorylation at S217/221 residue at 0.5 uM measured up to 24 hrs by Western blot analysis; assay type: cell-based
Outline: (§2)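 MKN-74 cells exposed to 0.5 μM for 0, 6, 12 and 24 h. Ras, Raf, p-MEK1/2, MEK1/2, p-JNK, JNK, p-p38 and p38 immunoblotted, with GAPDH as loading control.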

[9] = tested on: HeLa; test: Antitumor activity against human HeLa cells xenografted in BALB/c mouse assessed as reduction in tumor volume at 50 mg/kg, po administered once daily for 16 days measured every 3 days during compound dosing; assay type: functional, organism-based
Outline: (§3)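 Female nude mice bearing subcutaneous HL-60, MKN-74 or HeLa xenografts, 8 per group. Dosing was vehicle control or 50 mg/kg p.o. once daily for 16 days. Tumor volume followed over time, mean ± SEM.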

[10] = tested on: Mus musculus; test: In vivo inhibition of ERK1/2 in BALB/c mouse xenografted with human MKN74 cells assessed as reduction in ERK1/2 phosphorylation at 50 mg/kg, po administered once daily for 16 days measured post-last dose by Western blot analysis; assay type: functional, organism-based
Outline: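 Two individual tumors excised from xenograft mice were lysed. ERK1/2, p-ERK1/2, ERK5 and p-ERK5 detected by western blot.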

[11] = AUC (0 to infinity) in Sprague-Dawley rat at 1 mg/kg, iv by LC-MS analysis; assay type: ADME, organism-based; set-up: dose 1 mg/kg, route intravenous, time infinity; conditions: in vivo
Outline: (§4)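 Rats, two groups of 3; single i.v. dose 1 mg/kg or oral dose 10 mg/kg. Plasma concentration-time profiles used to derive T1/2, Tmax, Cmax, AUC0-t, AUC0-∞ and oral bioavailability. Data from triplicate testing, ± standard deviation.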

[12] = Effect on Ras/Raf/MEK/ERK signaling in human MKN74 cells assessed as change in Ras expression at 0.5 uM measured up to 24 hrs by Western blot analysis; assay type: cell-based; outline: as §2
[13] = Effect on Ras/Raf/MEK/ERK signaling in human MKN74 cells assessed as change in p38 phosphorylation at Thr180/Tyr182 residue at 0.5 uM measured up to 24 hrs by Western blot analysis; assay type: cell-based; outline: as §2
[14] = Half life in Sprague-Dawley rat at 10 mg/kg, po by LC-MS analysis; assay type: ADME, organism-based; conditions: in vivo; outline: as §4
[15] = tested on: HL-60; test: Antitumor activity against human HL60 cells xenografted in BALB/c mouse assessed as reduction in tumor volume at 50 mg/kg, po administered once daily for 16 days measured every 3 days during compound dosing; assay type: functional, organism-based; outline: as §3
[16] = tested on: MKN-74; test: Induction of autophagy in human MKN74 cells assessed as increase in p62 degradation at 0.5 uM measured up to 24 hrs by Western blot analysis; assay type: functional, cell-based
Outline: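 MKN-74 cells treated with 0.5 μM; LC3 (LC3-II) and p62 levels analyzed by immunoblotting.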

[17] = AUC (0 to t) in Sprague-Dawley rat at 10 mg/kg, po by LC-MS analysis; assay type: ADME, organism-based; conditions: in vivo; outline: as §4
[18] = Tmax in Sprague-Dawley rat at 1 mg/kg, iv by LC-MS analysis; assay type: ADME, organism-based; conditions: in vivo
Outline: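 Two groups of rats (3 per group) received a single dose, either 1 mg/kg i.v. or 10 mg/kg p.o. Plasma concentrations were followed to derive Tmax, Cmax, T1/2, AUC and F. Data are from triple testing (± standard deviation).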

[19] = tested on: MKN-74; test: Antiproliferative activity against human MKN74 cells assessed as reduction in cell viability measured after 24 hrs; assay type: functional, cell-based; conditions: MKN-74, 24 h
[20] = tested on: MKN-74; test: Antitumor activity against human MKN74 cells xenografted in BALB/c mouse assessed as reduction in tumor volume at 50 mg/kg, po administered once daily for 16 days measured every 3 days during compound dosing; assay type: functional, organism-based; outline: as §3
[21] = target: T1, Mitogen-activated protein kinase; ERK1/ERK2 (Homo sapiens); test: Inhibition of ERK1/2 in human MKN74 cells harboring siRNA assessed as reduction in ERK1/2 phosphorylation at 0.5 uM by immunofluorescence assay; assay type: cell-based; outline: as §1
[22] = tested on: MKN-74; test: Cytotoxicity against human MKN74 cells harboring ATG5 siRNA assessed as reduction in cell viability at 0.5 uM by MTT assay; assay type: functional, cell-based
Outline: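 MKN-74 cells transfected with ATG5-specific or negative-control siRNA for the indicated times, then treated with 0.5 μM. Viability read by MTT assay.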

[23] = tested on: MKN-74; test: Antitumor activity against human MKN74 cells xenografted in BALB/c mouse assessed as reduction in Ki-67 positive cells at 50 mg/kg, po administered once daily for 16 days measured post-last dose by immunohistochemical analysis; assay type: functional, organism-based
Outline: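 Tumors excised from control and 50 mg/kg p.o.-treated xenograft mice were immunostained for Ki-67, p-ERK1/2 and p-ERK5. Positive-cell percentage quantified and compared with control.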

[24] = Effect on Ras/Raf/MEK/ERK signaling in human MKN74 cells assessed as change in MEK1/2 expression at 0.5 uM measured up to 24 hrs by Western blot analysis; assay type: cell-based; outline: as §2

inhibition [2]: inactive
inhibition [3]: 91%
inhibition [5]: Active
inhibition [6]: Active
inhibition [7]: Active
AUC(0-inf) [11]: 1840 ng·h/mL
half-life [14]: 74.4 min
AUC(0-t) [17]: 5080 ng·h/mL
Tmax [18]: 4.8 min
IC50 [19]: 2550 nM
inhibition [21]: Active
Structure (SMILES): NC(=O)c1c(NC(=O)c2ccccc2Cl)sc2c1CCN(C(=S)Nc1ccccc1Cl)C2
Activity [1]: Active
Activity [4]: inactive
Activity [8]: inactive
Activity [9]: inactive
inhibition [10]: Active
Activity [12]: inactive
Activity [13]: inactive
Activity [15]: Active
Activity [16]: Active
Activity [20]: Active
Activity [22]: inactive
Activity [23]: Active
Activity [24]: inactive
